Measurements from ChEMBL document CHEMBL4130342, “New semi-synthetic analogs of oleuropein show improved anticancer activity in vitro and in vivo” (Eur J Med Chem, 2017).

Tests used:
[1] = Antiproliferative activity against human FM3 cells after 72 hrs by MTT reduction assay; assay type: functional, cell-based
How it was run: (§1)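 MTT reduction assay; adherent lines left to adhere overnight, suspension lines (HL-60, K562) seeded on the day. […] Incubation was 72 h at 37°C, with MTT added for the last 4 h. OD read at 545 nm (reference 690 nm). IC50 from 100(A0-A)/A0=50; means ± SD of 3 independent experiments.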

HCT-116 = assay: Antiproliferative activity against human HCT116 cells after 72 hrs by MTT reduction assay; assay type: functional, cell-based; conditions: HCT-116, 72 h
How it was run: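 MTT reduction assay; adherent lines left to adhere overnight, suspension lines (HL-60, K562) seeded on the day. Incubation was 72 h at 37°C, with MTT added for the last 4 h.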

HeLa = assay: Antiproliferative activity against human HeLa cells after 72 hrs by MTT reduction assay; assay type: functional, cell-based; how it was run: as §1
MCF7 = assay: Antiproliferative activity against human MCF7 cells after 72 hrs by MTT reduction assay; assay type: functional, cell-based; conditions: MCF7, 72 h; how it was run: as §1
SK-BR-3 = assay: Antiproliferative activity against human SKBR3 cells after 72 hrs by MTT reduction assay; assay type: functional, cell-based; conditions: SK-BR-3, 72 h; how it was run: as §1
HL-60 = assay: Antiproliferative activity against human HL60 cells after 72 hrs by MTT reduction assay; assay type: functional, cell-based; conditions: HL-60, 72 h; how it was run: as §1
K562 = assay: Antiproliferative activity against human K562 cells after 72 hrs by MTT reduction assay; assay type: functional, cell-based; conditions: K562, 72 h; how it was run: as §1
B16-F1 [2] = assay: Antiproliferative activity against mouse B16-F1 cells after 72 hrs by MTT reduction assay; assay type: functional, cell-based; conditions: B16-F1, 72 h; how it was run: as §1
PBMC [3] = assay: Induction of apoptosis in human PBMC at 2 ug/ml after 24 hrs by propidium iodide staining-based flow cytometric method; assay type: cell-based
PBMC [4] = assay: Induction of apoptosis in human PBMC assessed as early apoptotic cells at 25 ug/ml after 24 hrs by propidium iodide staining-based flow cytometric method (reference value: 0.1%); assay type: cell-based
PBMC [5] = assay: Induction of apoptosis in human PBMC assessed as late apoptotic cells at 25 ug/ml after 24 hrs by propidium iodide staining-based flow cytometric method (reference value: 0.6%); assay type: cell-based
PBMC [6] = assay: Induction of apoptosis in human PBMC assessed as necrotic cells at 25 ug/ml after 24 hrs by propidium iodide staining-based flow cytometric method (reference value: 1%); assay type: cell-based
B16-F1 [7] = assay: Induction of apoptosis in mouse B16-F1 cells assessed as early apoptotic cells at 25 ug/ml after 24 hrs by propidium iodide staining-based flow cytometric method (reference value: 0.5%); assay type: functional
B16-F1 [8] = assay: Induction of apoptosis in mouse B16-F1 cells assessed as late apoptotic cells at 25 ug/ml after 24 hrs by propidium iodide staining-based flow cytometric method (reference value: 0.9%); assay type: functional
B16-F1 [9] = assay: Induction of apoptosis in mouse B16-F1 cells assessed as necrotic cells at 25 ug/ml after 24 hrs by propidium iodide staining-based flow cytometric method (reference value: 0.4%); assay type: functional
B16-F1 [10] = assay: Induction of apoptosis in mouse B16-F1 cells assessed as early apoptotic cells at 25 ug/ml after 48 hrs by propidium iodide staining-based flow cytometric method (reference value: 0.2%); assay type: functional
B16-F1 [11] = assay: Induction of apoptosis in mouse B16-F1 cells assessed as late apoptotic cells at 25 ug/ml after 48 hrs by propidium iodide staining-based flow cytometric method (reference value: 0.5%); assay type: functional
B16-F1 [12] = assay: Induction of apoptosis in mouse B16-F1 cells assessed as necrotic cells at 25 ug/ml after 48 hrs by propidium iodide staining-based flow cytometric method (reference value: 1%); assay type: functional
B16-F1 [13] = assay: Induction of apoptosis in mouse B16-F1 cells assessed as early apoptotic cells at 25 ug/ml after 72 hrs by propidium iodide staining-based flow cytometric method (reference value: 0.4%); assay type: functional
B16-F1 [14] = assay: Induction of apoptosis in mouse B16-F1 cells assessed as late apoptotic cells at 25 ug/ml after 72 hrs by propidium iodide staining-based flow cytometric method (reference value: 1.4%); assay type: functional

IC50 (HCT-116) [µM] | IC50 (HeLa) [µM] | IC50 (MCF7) [µM] | IC50 (SK-BR-3) [µM] | IC50 (HL-60) [µM] | IC50 (K562) [µM] | IC50 (B16-F1 [2]) [µM] | SMILES | IC50 [1] [µM] | further results
21 | 17 | 9.66 | 3.81 | 8 | 7 | 34 | C/C=C1/[C@H](O[C@@H]2O[C@H](COC(C)=O)[C@@H](OC(C)=O)[C@H](OC(C)=O)[C@H]2OC(C)=O)OC=C(C(=O)OC)[C@H]1CC(=O)OCCCCCCCCCCCCCCCC | 27 | –
> 50 | > 50 | > 50 | > 50 | > 50 | > 50 | > 50 | C/C=C1/[C@H](O[C@@H]2O[C@H](CO)[C@@H](O)[C@H](O)[C@H]2O)OC=C(C(=O)O)[C@H]1CC(=O)O | > 50 | –
25.3 | 18.5 | 19.3 | 11 | 10.3 | 20 | 41 | C/C=C1/[C@H](O[C@@H]2O[C@H](CO)[C@@H](O)[C@H](O)[C@H]2O)OC=C(C(=O)OC)[C@H]1CC(=O)OCCc1ccccc1 (stereo in doubt) | 28 | –
– | – | – | > 20 | – | – | – | C/C=C1/[C@H](O[C@@H]2O[C@H](CO)[C@@H](O)[C@H](O)[C@H]2O)OC=C(C(=O)O)[C@H]1CC(=O)OC (stereo in doubt) | – | –
– | – | – | > 20 | – | – | – | C=CCOC(=O)C[C@@H]1C(C(=O)OC)=CO[C@@H](O[C@@H]2O[C@H](COC(C)=O)[C@@H](OC(C)=O)[C@H](OC(C)=O)[C@H]2OC(C)=O)/C1=C/C (stereo in doubt) | – | –
– | – | – | > 20 | – | – | – | C/C=C1/[C@H](O[C@@H]2O[C@H](COC(C)=O)[C@@H](OC(C)=O)[C@H](OC(C)=O)[C@H]2OC(C)=O)OC=C(C(=O)O)[C@H]1CC(=O)OC (stereo in doubt) | – | –
– | – | – | > 15 | – | – | – | C/C=C1/[C@H](O[C@@H]2O[C@H](COC(C)=O)[C@@H](OC(C)=O)[C@H](OC(C)=O)[C@H]2OC(C)=O)OC=C(C(=O)OC)[C@H]1CC(=O)OCc1ccco1 (stereo in doubt) | – | –
25.7 | 17.5 | 15 | 6.6 | 10.7 | 8.5 | 44 | C/C=C1/[C@H](O[C@@H]2O[C@H](COC(C)=O)[C@@H](OC(C)=O)[C@H](OC(C)=O)[C@H]2OC(C)=O)OC=C(C(=O)OC)[C@H]1CC(=O)OCCC (stereo in doubt) | 29 | –
– | – | – | > 20 | – | – | – | C/C=C1/[C@H](O[C@@H]2O[C@H](CO)[C@@H](O)[C@H](O)[C@H]2O)OC=C(C(=O)OC)[C@H]1CC(=O)NCCC (stereo in doubt) | – | –
13.7 | 5.6 | 5 | 2 | 0.48 | 0.85 | 5.04 | C/C=C1/[C@H](O[C@@H]2O[C@H](CO)[C@@H](O)[C@H](O)[C@H]2O)OC=C(C(=O)OC)[C@H]1CC(=O)OCCC1CCCCC1 (stereo in doubt) | 9.33 | Activity (PBMC [3]): > 30%
– | – | – | > 15 | – | – | – | C#CCOC(=O)C[C@@H]1C(C(=O)OC)=CO[C@@H](O[C@@H]2O[C@H](COC(C)=O)[C@@H](OC(C)=O)[C@H](OC(C)=O)[C@H]2OC(C)=O)/C1=C/C (stereo in doubt) | – | –
26 | 21 | 18.7 | 11.5 | 10 | 16 | 43 | C/C=C1/[C@H](O[C@@H]2O[C@H](COC(C)=O)[C@@H](OC(C)=O)[C@H](OC(C)=O)[C@H]2OC(C)=O)OC=C(C(=O)OC)[C@H]1CC(=O)OCCc1ccccc1 (stereo in doubt) | 29.3 | –
– | – | – | > 15 | – | – | – | C/C=C1/[C@H](O[C@@H]2O[C@H](CO)[C@@H](O)[C@H](O)[C@H]2O)OC=C(C(=O)OC)[C@H]1CC(=O)OCc1ccco1 (stereo in doubt) | – | –
– | – | – | > 15 | – | – | – | C/C=C1/[C@H](O[C@@H]2O[C@H](COC(C)=O)[C@@H](OC(C)=O)[C@H](OC(C)=O)[C@H]2OC(C)=O)OC=C(C(=O)OC)[C@H]1CC(=O)SCCC (stereo in doubt) | – | –
– | – | – | > 15 | – | – | – | C#CCOC(=O)C[C@@H]1C(C(=O)OC)=CO[C@@H](O[C@@H]2O[C@H](CO)[C@@H](O)[C@H](O)[C@H]2O)/C1=C/C (stereo in doubt) | – | –
26.7 | 19.5 | 21.3 | 9.02 | 9.83 | 18 | 39.1 | C/C=C1/[C@H](O[C@@H]2O[C@H](CO)[C@@H](O)[C@H](O)[C@H]2O)OC=C(C(=O)OC)[C@H]1CC(=O)OCCC(C)C (stereo in doubt) | 27.7 | –
– | 0.221 | – | 0.202 | 0.017 | 0.018 | 0.23 | COc1cccc2c1C(=O)c1c(O)c3c(c(O)c1C2=O)C[C@@](O)(C(=O)CO)C[C@@H]3O[C@H]1C[C@H](N)[C@H](O)[C@H](C)O1 [DOXORUBICIN] | 0.217 | Activity (PBMC [4]): 0%; Activity (PBMC [5]): 4.6%; Activity (PBMC [6]): 46.2%; Activity (B16-F1 [7]): 23.4%; Activity (B16-F1 [8]): 1.5%; Activity (B16-F1 [9]): 1.1%; Activity (B16-F1 [10]): 57.5%; Activity (B16-F1 [11]): 2%; Activity (B16-F1 [12]): 0.9%; Activity (B16-F1 [13]): 71.5%; Activity (B16-F1 [14]): 8.1%
– | – | – | > 20 | – | – | – | C/C=C1/[C@H](O[C@@H]2O[C@H](CO)[C@@H](O)[C@H](O)[C@H]2O)OC=C(C(=O)OC)[C@H]1CC(=O)OCCc1ccc(O)cc1 [LIGSTROSIDE] | – | –

SMILES | IC50 (HCT-116) [µM] | IC50 (HeLa) [µM] | IC50 (MCF7) [µM] | IC50 (SK-BR-3) [µM] | IC50 (HL-60) [µM] | IC50 (K562) [µM] | IC50 (B16-F1 [2]) [µM] | IC50 [1] [µM] | further results
OCCc1ccc(O)c(O)c1 [HYDROXYTYROSOL] | – | – | – | 201 | – | – | – | – | –
